Shown are actives, neighbours in structure and some others; about 3.4% of the full set was active somewhere.
AHR activator – human AHR activation; P35869; AHR-responsive luciferase reporter cells, luminescence; activation, % at 5 µM; 320,000 tested, 2.5% active; AID 2796; in the data active = activation above about 47%;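 also: 0% = vehicle wells and 100% = reference agonist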
APOBEC3A inh – human APOBEC3A DNA deaminase inhibition; P31941; AID 493011; inhibition, % at 20 µM; recombinant A3A, FAM/TAMRA ssDNA deamination fluorescence; 330,000 tested, 0.41% active;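 active = at least 40% inhibition at 20 µM here, with at most 30% in a related deaminase screen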;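 also: plate controls were A3A with DMSO for no effect and wells lacking A3A enzyme for full effect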
Target sequence (P31941 whole entry, looked up): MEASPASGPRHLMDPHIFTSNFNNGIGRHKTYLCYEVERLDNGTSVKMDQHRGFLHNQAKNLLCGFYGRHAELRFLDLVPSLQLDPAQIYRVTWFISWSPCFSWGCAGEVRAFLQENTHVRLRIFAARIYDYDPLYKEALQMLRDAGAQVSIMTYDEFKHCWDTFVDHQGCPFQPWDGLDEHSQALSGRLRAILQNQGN
APOBEC3G inh – APOBEC3G (human) deaminase inhibition; AID 493012; Q9HC16; 330,000 tested, 0.28% active; recombinant A3G, ssDNA deamination FAM/TAMRA fluorescence; inhibition, % at 20 µM;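 active = inhibition of at least 40% at 20 µM, with no more than 30% in the related APOBEC3A deaminase screen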;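 also: plate controls were DMSO wells with A3G for no effect and wells lacking A3G enzyme for full effect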
UCH37 DUB inh – inhibitors of human deubiquitinating enzyme UCH37; Q9Y5K5; purified proteasome/UCH37, Ub-AMC cleavage fluorescence; inhibition, % (no concentration beside the values); 330,000 tested, 0.33% active;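 active = mean inhibition over replicate wells above about 20%, limit read from the data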;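 also: 0% = compound-free wells with enzyme and 100% = wells lacking proteasome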
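System: Proteasome-associated human UCH37 deubiquitinase; Input: 0.15 nM proteasome in added enzyme buffer; Also added: Ub-AMC substrate from 1 µM stock; Incubation: 30 min compound-proteasome preincubation then 25 min substrate reaction, room temperature; Detection: fluorescence, ex 355 nm, em 460 nm; Read-out: % inhibition of Ub-AMC cleavage fluorescence; Benchmarks: no-proteasome and no-compound wells.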
PolyA inhibitor – inhibitors of polyadenylation in S. cerevisiae; S. cerevisiae SKY197-pL101 polyadenylation reporter, beta-gal luminescence; efflux-impaired pdr1/pdr3 knockout yeast; score 100 = 6 SD above DMSO; activity score, % at 12 µM; 300,000 tested, 0.02% active;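 active = lowest replicate activity score at least 50, where 100 means six control SD above control mean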;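 also: yeast exposed to compound for 9 h at 30 °C; higher score means more reporter readthrough which indicates perturbed polyadenylation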
Arr AP2 block – human beta-arrestin and AP2 interaction inhibition; FITC-arrestin peptide / GST-AP2 beads, flow cytometry; AP2 beta2 appendage carries R879A mutation; inhibition, % at 10 µM; 340,000 tested, 0.31% active;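 active = inhibition above a set limit, near 3 SD of compounds lacking own fluorescence, cut at about 54% in these data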;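 also: plate controls were DMSO wells for no effect and 5 µM unlabelled arrestin peptide for full effect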
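test system = AP2 appendage R879A on GSH beads | buffer or medium = PBS plus Tween 20 (0.05%) and BSA (0.1%) | incubation = 12 min plus 1 h, RT | detection = bead flow cytometry, FITC channel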
AHR act cf – confirmation of human aryl hydrocarbon receptor activators. shares compounds with AHR activator. human cells, AHR-responsive luciferase reporter, luminescence. activation, % at 9 µM. 2,300 tested, 87% active. AID 2845; in the data active = activation above about 49%;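 also: HepG2 hepatoma cells carrying a DRE-driven firefly luciferase reporter; 0% = vehicle wells and 100% = reference agonist wells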
PXR act counter – PXR activation, counter-screen for AHR activators; shares compounds with AHR activator; cell-based PXR reporter, luciferase luminescence; activation, % at 11.6 µM; 2,300 tested, 88% active; AID 434939; in the data active = activation above about 11%;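 also: human hepatoma DPX-2 cells expressing full-length human PXR; 0% = DMSO and 100% = reference agonist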
Target sequence (O75469 whole entry, looked up): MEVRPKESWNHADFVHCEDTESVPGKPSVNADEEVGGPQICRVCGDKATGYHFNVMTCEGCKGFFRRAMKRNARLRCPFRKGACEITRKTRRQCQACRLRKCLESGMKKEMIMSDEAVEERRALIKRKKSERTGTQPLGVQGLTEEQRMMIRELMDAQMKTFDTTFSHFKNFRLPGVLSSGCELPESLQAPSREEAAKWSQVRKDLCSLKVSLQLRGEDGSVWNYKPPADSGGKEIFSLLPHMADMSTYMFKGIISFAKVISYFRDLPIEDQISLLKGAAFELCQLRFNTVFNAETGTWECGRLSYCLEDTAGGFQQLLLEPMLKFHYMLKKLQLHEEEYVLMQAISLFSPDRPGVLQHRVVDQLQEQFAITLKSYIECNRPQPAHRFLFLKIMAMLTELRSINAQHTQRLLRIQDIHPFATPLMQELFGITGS
Starred values were filed as active, the others as inactive; . = no result given.

SMILES	AHR activator	APOBEC3A inh	APOBEC3G inh	UCH37 DUB inh	PolyA inhibitor	Arr AP2 block	AHR act cf	PXR act counter
Cc1ccccc1-c1cn(-c2ccccc2)c(=S)[nH]1	20	1	-1	0	-22	-5	.	.
O=[N+]([O-])c1cc(Cl)c2cccnc2c1O	4	3	-1	16	-23	14	.	.
Cc1cc2nn(-c3cccc4ccccc34)nc2cc1N	82*	-4	-4	-382	-7	20	110*	21*
CCC(C=NNc1ccc(S(=O)(=O)N2CCCC2)cc1[N+](=O)[O-])CC	.	.	.	6	.	.	.	.
C(=N\Nc1nc2ccccc2s1)/c1ccco1	103*	-2	-4	.	-19	-7	105*	30*
OCCC#Cc1c(-c2ccsc2)sc2ccccc12	86*	0	-2	1	-6	-8	62*	13*
COc1ccc(N(CC(=O)NN=C2CCCC2)S(=O)(=O)c2ccccc2)cc1	3	-2	-5	5	-6	4	.	.
FC(F)(F)c1cccc(C=NNC(=S)NC2CCCCC2)c1	.	.	.	0	.	.	.	.
CC(=NNC(=O)c1cccc(F)c1)c1ccc(Br)s1	.	.	.	5	.	.	.	.
CC(C)(C)C(=O)CSc1nc2ncc(Br)cc2[nH]1	84*	1	-3	5	-7	-1	57*	125*
CCCc1nn(C)c(C(=O)Nc2ccc(Cl)cc2)c1Cl	88*	-1	-4	3	-23	2	126*	24*
CNC(=O)c1cc2c(ccc3ccccc32)o1	108*	0	1	-16	-1	33	102*	13*
COc1c2occc2c(OC)c2c(=O)cc(C)oc12	104*	-3	1	2	10	-6	77*	13*
CC1=NN(C(=O)CSCc2ccccc2)C(O)(c2ccc(Cl)cc2)C1 (stereo not drawn)	8	1	7	7	-16	17	.	.
CC(C)NC(=S)NN=Cc1cccs1	.	.	.	8	.	.	.	.
CSCC[C@H](NC(=O)[C@@H]1Cc2ccccc2CN1)C(=O)NCC1CCC(C(=O)O)CC1 (stereo partly drawn)	.	.	.	2	.	.	.	.
CCN(CC)c1ccc(C=NNC(=S)NCc2ccccc2)cc1	.	.	.	-57	.	.	.	.
c1ccc2c(-c3nc(-c4ccncc4)no3)cccc2c1	99*	4	3	-23	-24	23	114*	15*
O=C(CCC(=O)Nc1ccc(F)cc1)NN=Cc1cccc(Br)c1	.	.	.	0	.	.	.	.
CCCCN1/C(=C/c2ccc3ccccc3[n+]2CC)Sc2ccccc21	.	91	42	4	-11	-38	.	.
COc1ccccc1C(=O)NC(=Nc1nc2ccccc2o1)NC(=O)c1ccccc1OC	107*	-4	2	3	-5	3	133*	45*
C/C(C=NNc1nnc2c(n1)[nH]c1c(C)cccc12)=C\c1ccco1	.	.	.	6	.	.	.	.
O=[N+]([O-])c1cccc(-c2cc3ccccc3[nH]2)c1	84*	-4	-6	7	-37	-8	134*	15*
COc1ccc(N2CCN(c3cc(C)c4ccc(O)cc4n3)CC2)cc1	132*	0	-8	-29	-11	7	71*	.
CN1/C(=C/C(=O)C2CCC2)Sc2ccccc21	138*	-8	-4	16	-14	10	138*	23*
SMILES	AHR activator	APOBEC3A inh	APOBEC3G inh	UCH37 DUB inh	PolyA inhibitor	Arr AP2 block	AHR act cf	PXR act counter
Clc1cccc(Nc2nc(-c3ccncc3)cs2)c1	98*	3	-7	3	-42	-14	96*	11*
Cc1c(-c2ccccn2)c(=O)[nH]n1-c1ccc(F)cc1	91*	-3	-4	11	-1	2	77*	11*
Cc1cc(C)c2oc(-c3cccc(N)c3)nc2c1	79*	-1	0	-102	1	-1	128*	15*
COc1cccc(-c2cc(C(=O)Nc3cccnc3)c3ccccc3n2)c1	19	-5	-4	2	-4	-15	.	.
O=C(NNC(=O)c1cc2cc3ccccc3nc2s1)c1ccc(F)cc1	91*	5	-5	.	19	14	46	12*
COc1ccc(Cl)cc1NC(=O)c1cnc2n(c1=O)CCS2	13	0	-6	-34	-5	14	.	.
C=CCc1c(C)nc(SC)nc1Nc1ccc(C(C)=O)cc1	83*	9	-2	4	-19	16	73*	120*
CC(=NNC(=O)Cc1cccn1C)c1ccccc1	.	.	.	2	.	.	.	.
Cc1c(C(=O)Nc2ccccn2)oc2ccccc12	115*	4	1	2	-5	8	212*	21*
COc1cccc(OC)c1C(=O)Nc1nnc(-c2cccs2)s1	26	0	-5	-9	6	-27	.	.
CC1=NN(c2ccccc2)C(=O)/C1=C\c1c(C)[nH]n(-c2ccccc2)c1=O	10	6	6	4	-4	30	.	.
Cc1ccc(CNC(=O)C2CCC(=O)N2Cc2ccc(C)cc2)cc1 (stereo not drawn)	1	-2	-9	-1	10	-22	.	.
COc1ccc(NS(=O)(=O)c2cc(NC(=O)C3CC3)ccc2N2CCCCC2)cc1	1	0	-3	-1	-4	-7	.	.
Cc1nc2c3ccccc3nc(NNC(=O)CCC(=O)NCCC(C)C)n2n1	-2	3	-3	2	9	-14	.	.
Nc1[nH]nc2nc(N3CCCC3)nc(-c3ccccc3)c12	9	-3	-3	4	-11	13	.	.
CCOc1ccccc1Nc1nnc(SCC(=O)Nc2cccc(S(=O)(=O)NC3=NCCCCC3)c2)s1	87*	-5	-5	6	-2	-12	76*	127*
Clc1ccc2c(c1)C(c1cccs1)=NNC(c1cccnc1)=N2	105*	1	-7	4	1	3	56*	50*
CCN(CC)C1=CC(=[N+]2CCCC2)CC(C)(C)C1	-3	54	46	11	-6	14	.	.
Cc1ccc(NCCC(=O)c2cccs2)cc1Cl	86*	-1	-2	3	-17	9	69*	12*
CC1=N/C(=C\c2cc(Br)cc(Br)c2O)C(=O)O1	.	.	.	3	.	.	.	.
Cc1nn(C)c(C)c1C=NNC(=O)CCn1cc([N+](=O)[O-])cn1	.	.	.	2	.	.	.	.
COc1cc(NC(=O)C2CCCCC2)c(OC)cc1NC(=O)c1ccco1	16	-3	-4	1	-2	11	.	.
CC1CN(c2nc(-c3ccc(Br)cc3)nnc2-c2ccccc2)CC(C)N1 (stereo not drawn)	87*	9	2	8	-6	1	47*	21*
CC(=NOC(=O)Nc1ccc(Cl)cc1)c1ncc(C(F)(F)F)cc1N1CCOCC1	.	.	.	-1	.	.	.	.
Nc1[nH]c(N=NC(=O)c2ccc(F)cc2)c2ccccc12	13	-6	-8	11	16	4	.	.
Cc1ccc(NC(=O)/C(C#N)=N/Nc2ccc(C(=O)O)cc2)c(C)c1	2	7	0	.	0	8	.	.

Screening results as filed in PubChem.
